Experimental data taken from ChEMBL document CHEMBL1926612, “Solid-phase synthesis of 2'-hydroxychalcones. Effects on cell growth inhibition, cell cycle and apoptosis of human tumor cell lines” (2012).
Activity calls are given as the source filed them. The calls are words filed in the database; no cut-off is given here.

Legend:
Format in all cases: functional
MCF7 [1] = test: Induction of apoptosis in human MCF7 cells at 9.1 uM by annexinV-propidium iodide staining-based flow cytometric analysis (reference value: 11.1%)
Procedure, shortened: (§1)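 MCF-7 handled as for the cell-cycle study: 48 h exposure at the stated concentration, with untreated cells and a highest-level DMSO control. Harvested cells stained with annexin V-FITC/PI per kit instructions. Flow cytometry with ≥20,000 events per sample; apoptosis given as % of total cells. Mean ± SEM of three experiments (DMSO control two); unpaired t-test against untreated cells.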

[2] = Growth inhibition of human A375-C5 cells after 48 hrs by SRB assay; settings: A375-C5, 48 h
Procedure, shortened: (§2)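 Cells seeded to stay in exponential growth (MCF-7 and NCI-H460 5.0 × 10³ cells/well, A375-C5 7.5 × 10³ cells/well) and left to adhere overnight. Then 48 h exposure to five serial dilutions (1:2 or 1:3) from DMSO stocks diluted in medium; DMSO vehicle control maximum 0.25%. TCA fixation, SRB staining, Tris solubilisation, absorbance at 492 nm. GI50 taken from dose–response curves as 50% inhibition of net growth. Mean ± SEM of ≥3 independent experiments, in duplicate.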

MCF7 [3] = test: Growth inhibition of human MCF7 cells after 48 hrs by SRB assay; settings: MCF7, 48 h; procedure, shortened: as §2
NCI-H460 = test: Growth inhibition of human NCI-H460 cells after 48 hrs by SRB assay; settings: NCI-H460, 48 h; procedure, shortened: as §2
MCF7 [4] = test: Induction of apoptosis in human MCF7 cells at 4.1 uM by annexinV-propidium iodide staining-based flow cytometric analysis (reference value: 11.1%); procedure, shortened: as §1
MCF7 [5] = test: Cell cycle arrest in human MCF7 cells assessed as accumulation at sub-G1 phase at 7.8 uM after 48 hrs by propidium iodide staining-based flow cytometric analysis
Procedure, shortened: (§3)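 MCF-7 plated in 6-well plates (5.0 × 10³ cells/well) and held 24 h at 37 °C. Exponentially growing cells then exposed 48 h at the single concentration stated. Untreated and highest-level DMSO controls included. Fixation in 70% ethanol at 4 °C for ≥12 h, then PBS with 0.1 mg/mL RNase A and 5 µg/mL PI. DNA content by flow cytometry, ≥20,000 events; sub-G1 fraction scored after debris exclusion. Mean ± SEM of three experiments; unpaired t-test versus untreated cells.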

MCF7 [6] = test: Induction of apoptosis in human MCF7 cells at 7.8 uM by annexinV-propidium iodide staining-based flow cytometric analysis (reference value: 11.1%); procedure, shortened: as §1
MCF7 [7] = test: Induction of apoptosis in human MCF7 cells at 7.1 uM by annexinV-propidium iodide staining-based flow cytometric analysis (reference value: 11.1%); procedure, shortened: as §1
MCF7 [8] = test: Cell cycle arrest in human MCF7 cells assessed as accumulation at sub-G1 phase at 7.3 uM after 48 hrs by propidium iodide staining-based flow cytometric analysis relative to control; procedure, shortened: as §3
MCF7 [9] = test: Induction of apoptosis in human MCF7 cells at 7.3 uM by annexinV-propidium iodide staining-based flow cytometric analysis (reference value: 11.1%); procedure, shortened: as §1
MCF7 [10] = test: Induction of apoptosis in human MCF7 cells at 8 uM by annexinV-propidium iodide staining-based flow cytometric analysis (reference value: 11.1%); procedure, shortened: as §1
MCF7 [11] = test: Cell cycle arrest in human MCF7 cells assessed as accumulation at sub-G1 phase at 8 uM after 48 hrs by propidium iodide staining-based flow cytometric analysis; procedure, shortened: as §3
MCF7 [12] = test: Induction of apoptosis in human MCF7 cells at 10.5 uM by annexinV-propidium iodide staining-based flow cytometric analysis (reference value: 11.1%); procedure, shortened: as §1

| GI50 (MCF7 [3]) [µM] | GI50 (NCI-H460) [µM] | Structure (SMILES) | GI50 [2] [µM] | also measured |
| --- | --- | --- | --- | --- |
| 9.1 | 24.5 | CCCc1c(O)ccc(C(=O)/C=C/c2cc(OC)c(OC)cc2OC)c1O | 23 | Activity (MCF7 [1]): 13.3% |
| 19.5 | 37 | COc1ccc(/C=C/C(=O)c2ccc(O)cc2O)c(OC)c1 | 30.3 |  |
| 32.7 | > 150 | COCOc1ccc(/C=C/C(=O)c2ccc(O)c(C)c2O)c(OCOC)c1 | > 150 |  |
| 18.8 | 47 | CCCc1c(O)ccc2c1OC(c1cc(OC)c(OC)cc1OC)CC2=O (stereo unspecified) | 32 |  |
| 4.1 | 8.3 | CCCc1c(O)ccc(C(=O)/C=C/c2cc(OC)c(OC)c(OC)c2)c1O | 8.2 | Activity (MCF7 [4]): 14% |
| 12.5 | > 150 | COc1ccc(C2CC(=O)c3ccc(O)c(C)c3O2)c(OC)c1 (stereo unspecified) | > 150 |  |
| 31.8 | 60 | COc1cc(OC)c(OC)cc1/C=C/C(=O)c1ccc(O)cc1O | 34.8 |  |
| 0.0688 | 0.086 | COc1cccc2c1C(=O)c1c(O)c3c(c(O)c1C2=O)C[C@@](O)(C(=O)CO)C[C@@H]3O[C@H]1C[C@H](N)[C@H](O)[C@H](C)O1 [DOXORUBICIN] | 0.0915 |  |
| 7.8 | 8.2 | COc1cc(/C=C/C(=O)c2ccc(O)cc2O)cc(OC)c1OC | 8.1 | Activity (MCF7 [5]): Active; Activity (MCF7 [6]): 20% |
| 7.1 | 12.5 | CCCc1c(O)ccc(C(=O)/C=C/c2ccccc2Cl)c1O | 14.2 | Activity (MCF7 [7]): 14.8% |
| 18.2 | 24.3 | CCCc1c(O)ccc(C(=O)/C=C/c2ccc(OCOC)cc2OCOC)c1O | 35 |  |
| 19.3 | 20.3 | Cc1c(O)ccc(C(=O)/C=C/c2ccc(C(F)(F)F)cc2)c1O | 24.7 |  |
| 34.5 | 43 | Cc1c(O)ccc(C(=O)/C=C/c2ccc(Cl)cc2)c1O | 41.6 |  |
| 7.3 | 15.3 | O=C(/C=C/c1ccc(F)cc1)c1ccc(O)cc1O | 14.1 | Activity (MCF7 [8]): 11%; Activity (MCF7 [9]): 23.9% |
| 13.3 | 24.7 | CCCc1c(O)ccc(C(=O)/C=C/c2ccc(OC)cc2)c1O | 46.3 |  |
| 8 | 10.5 | O=C(/C=C/c1ccc(OCc2ccccc2)cc1)c1ccc(O)cc1O | 9 | Activity (MCF7 [10]): 15.4%; Activity (MCF7 [11]): Active |
| 10.5 | 22.5 | Cc1c(O)ccc(C(=O)/C=C/c2ccc(Cl)cc2Cl)c1O | 21.4 | Activity (MCF7 [12]): 16.6% |
